The text below walks through data of ChEMBL document CHEMBL1122506, “Cardiac-slowing amidines containing the 3-thioindone group. Potential antianginal agents” (1983).

Test [1] concerns Canis familiaris. The experiment in a line: Dose required to achieve 50 % of maximal cardiac slowing in triazine tachycardia test in conscious dog. Type of test: functional, Canis lupus familiaris. The procedure, abridged:
(§1)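 Triazine tachycardia in conscious dogs: carotid artery and jugular vein catheterized with heparinized saline; 18 h after surgery, triazine vasodilator U20388 12 mg/kg po; about 1 h later, dog in sling with arterial pressure and ECG monitored. Test agent infused iv at 0.8 (mg/kg)/min to 30 mg/kg total. D50 = dose giving 50% of maximal slowing in that animal; ΔHR50 = heart-rate change at D50; CS index = %ΔHR50/D50.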

The species named for test [2] is Canis familiaris. The experiment in a line: Percent decrease from initial heart rate (percent delta HR50/HR0 x 100) in dogs. It counts as functional, Canis lupus familiaris. The procedure, abridged:
as §1

Test [3] relates to Canis familiaris. The experiment in a line: Change in heart rate at the above D50 dose in conscious dogs. Type of test: functional, Canis lupus familiaris. The procedure, abridged:
as §1

The species named for test [4] is Canis familiaris. The experiment in a line: Relative activity (fraction of the most active compound 24) was determined. Type of test: functional, Canis lupus familiaris.
For test [5], the system named is Canis familiaris. The experiment in a line: Myocardial depression rating in anesthetized, ganglion-blocked dog; Weak activity.
Test [6] is filed under the species Canis familiaris. The experiment in a line: Cardiac slowing index was measured for potency and efficacy. Type of test: functional, Canis lupus familiaris. The procedure, abridged: as §1
For test [7], the system named is Canis familiaris. The experiment in a line: Myocardial depression in anesthetized, ganglion-blocked dog; Moderate activity.

Molecule `COc1ccc2[nH]cc(SCC/N=C3\CCCN3C)c2c1` had a D50 in test [1] of 2.3 mg/kg. Moreover, the “Delta HR50” value is reported as 17.8% in test [2] and -39 beats min-1 in test [3]. Besides, the Relative activity in test [4] is given as 0.24. This molecule also displayed an MD in test [5] of 2. The same molecule registered a CS index in test [6] of 7.7.
As to `Cc1[nH]c2ccccc2c1SCCNC1=NCCN1C`, in test [1], the D50 stood at 2.6 mg/kg. Also, the “Delta HR50” value is 19.5% in test [2] and -37 beats min-1 in test [3]. The Relative activity in test [4] came out at 0.23. Also, the MD in test [5] was 2.5. The same molecule came in with a CS index in test [6] of 7.5.
In the case of `CN1CCC/C1=N\CCSc1cn(CC2CC2)c2ccccc12`, the D50 in test [1] was determined as 1.4 mg/kg. The “Delta HR50” value is recorded as 25.5% in test [2] and -60 beats min-1 in test [3]. Moreover, in test [4], the Relative activity amounted to 0.57. In test [5], this molecule came in with an MD of 2.5. Further, in test [6], the CS index is recorded as 18.2.
The molecule `C=CCCn1cc(SCC/N=C2\CCCN2C)c2ccccc21` gave an MD in test [7] of 3. In test [1], this molecule yielded a D50 of 1.1 mg/kg. The “Delta HR50” value is recorded as 16.2% in test [2] and -33 beats min-1 in test [3]. In test [4], this molecule returned a Relative activity of 0.46. Also, the CS index in test [6] amounted to 14.7.
Molecule `C#CCn1cc(SCC/N=C2\CCCN2C)c2ccccc21` had a D50 in test [1] of 1.1 mg/kg. The “Delta HR50” value in test [2] is reported as 21.6%; in test [3], -46 beats min-1. In test [4], the Relative activity is recorded as 0.61. In test [5], this molecule showed an MD of 2.5. The same molecule showed a CS index in test [6] of 19.6.
In test [7], `C#CCn1cc(CC/N=C2/CCCN2C)c2ccccc21` showed an MD of 3. This molecule also registered a D50 in test [1] of 1.5 mg/kg. The “Delta HR50” value was 22.3% in test [2] and -47 beats min-1 in test [3]. Further, the Relative activity in test [4] was determined as 0.46. Moreover, the CS index in test [6] worked out at 14.9.
In test [1], `CN1CCC/C1=N/CCc1cn(Cc2ccccc2)c2ccccc12` registered a D50 of 2.6 mg/kg. Further, the “Delta HR50” value is on record as 24.3% in test [2] and -52 beats min-1 in test [3]. The molecule further had a Relative activity in test [4] of 0.29. The CS index in test [6] was 9.3.
Take `CN1CCC/C1=N\CCCCSc1c[nH]c2ccccc12`: the MD in test [7] came out at 3. Also, the D50 in test [1] was determined as 2 mg/kg. Also, the “Delta HR50” value in test [2] is on record as 20%; in test [3], -42 beats min-1. Also, the Relative activity in test [4] amounted to 0.31. Further, in test [6], the CS index amounted to 10.
In test [7], `CN1CCC/C1=N\CCSc1cn(Cc2ccccc2)c2ccccc12` showed an MD of 3.
The molecule `CN1CCCN=C1NCCSc1c[nH]c2ccccc12` returned a D50 in test [1] of 6.4 mg/kg. In addition, the “Delta HR50” value in test [2] is reported as 20%; in test [3] it was -38 beats min-1. In test [4], this molecule gave a Relative activity of 0.1. Also, in test [6], the CS index is reported as 3.1.
With `CN1CCCC/C1=N\CCSc1c[nH]c2ccccc12`, the D50 in test [1] came out at 3 mg/kg. The “Delta HR50” value in test [2] is reported as 22.4%; in test [3], -51 beats min-1. The same molecule returned a Relative activity in test [4] of 0.23. In test [5], this molecule showed an MD of 2.5. Also, the CS index in test [6] stood at 7.5.
Regarding `C=C(C)Cn1cc(SCC/N=C2\CCCN2C)c2ccccc21`, the D50 in test [1] was 4.4 mg/kg. The results for the “Delta HR50” value in test [2] and in test [3] were 20% and -42 beats min-1, respectively. Moreover, in test [4], the Relative activity was determined as 0.14. Besides, in test [5], the MD was determined as 2.5. The CS index in test [6] is 4.5.
Molecule `C=CCN1CCC/C1=N\CCSc1c[nH]c2ccccc12` gave a D50 in test [1] of 0.7 mg/kg. Also, the “Delta HR50” value in test [2] is listed as 12.4%; in test [3] it was -22 beats min-1. In test [4], this molecule gave a Relative activity of 0.55. This molecule also registered a CS index in test [6] of 17.7.
In the same order, the values of `CCc1ccc2[nH]cc(SCC/N=C3\CCCN3C)c2c1` are 8.6 mg/kg, 15.5%, -21 beats min-1, 0.06 and 1.8.
Consider `CN1CCC/C1=N/CCCSc1c[nH]c2ccccc12`, for which, in test [7], the MD worked out at 3. The molecule further yielded a D50 in test [1] of 3.8 mg/kg. The “Delta HR50” value in test [2] is listed as 20.4%; in test [3], -46 beats min-1. Besides, in test [4], the Relative activity is 0.17. Further, in test [6], the CS index was determined as 5.4.
For `C#CCn1c(C)c(SCC/N=C2\CCCN2C)c2ccccc21`, the D50 in test [1] came to 5.5 mg/kg. In addition, the “Delta HR50” value is on record as 18.5% in test [2] and -20 beats min-1 in test [3]. Moreover, the Relative activity in test [4] was found to be 0.11. Further, in test [6], the CS index is reported as 3.4.
`CN1CCC/C1=N\CCSc1cn(C2C=CCCC2)c2ccccc12` (stereo not drawn) had an MD in test [7] of 3.5. This molecule also had a D50 in test [1] of 1.9 mg/kg. Besides, the “Delta HR50” value is listed as 20.8% in test [2] and -52 beats min-1 in test [3]. The molecule also yielded a Relative activity in test [4] of 0.34. Besides, in test [6], the CS index stood at 10.9.
Turning to `CCN1CC(CC/N=C2\CCCN2C)c2ccccc21` (stereo not drawn), the D50 in test [1] came to 3.3 mg/kg. The “Delta HR50” value in test [2] was 18.4%; in test [3] it was -45 beats min-1. The molecule also came in with a Relative activity in test [4] of 0.17. In addition, the MD in test [5] is 2. In test [6], this molecule had a CS index of 5.6.
Consider `CN1CCN=C1NCCSc1c[nH]c2ccccc12`, for which the D50 in test [1] was determined as 2.9 mg/kg. Moreover, the “Delta HR50” value is recorded as 19.9% in test [2] and -38 beats min-1 in test [3]. The molecule further yielded a Relative activity in test [4] of 0.22. Further, the MD in test [5] is 2. The same molecule showed a CS index in test [6] of 6.9.
The molecule `CN1CCN=C1NCCc1c[nH]c2ccccc12` registered a D50 in test [1] of 9.7 mg/kg. Further, the “Delta HR50” value in test [2] was 20.5%; in test [3] it was -47 beats min-1. For the same molecule, the Relative activity in test [4] is 0.06. Besides, the MD in test [5] was 2. In test [6], this molecule yielded a CS index of 2.1.
The molecule `C=CCn1cc(SCC/N=C2\CCCN2C)c2ccccc21` displayed a D50 in test [1] of 1 mg/kg. In addition, the “Delta HR50” value in test [2] is given as 22.2%; in test [3] it was -52 beats min-1. The Relative activity in test [4] is reported as 0.69. In test [5], the MD was found to be 2. In test [6], this molecule had a CS index of 22.2.
`C=CCn1cc(CC/N=C2/CCCN2C)c2ccccc21` returned a D50 in test [1] of 1.2 mg/kg. For the same molecule, the “Delta HR50” value is 14.7% in test [2] and -26 beats min-1 in test [3]. Also, the Relative activity in test [4] worked out at 0.38. This molecule registered a CS index in test [6] of 12.2.
In test [1], `CN1CCC/C1=N\CCSc1c[nH]c2ccc(Cl)cc12` yielded a D50 of 3.5 mg/kg. The “Delta HR50” value is 16.2% in test [2] and -32 beats min-1 in test [3]. The same molecule yielded a Relative activity in test [4] of 0.14. The molecule also came in with an MD in test [5] of 2. Further, in test [6], the CS index was 4.6.
In test [1], `CC(=NCCSc1c[nH]c2ccccc12)N(C)C` returned a D50 of 2 mg/kg. The “Delta HR50” value was 23% in test [2] and -50 beats min-1 in test [3]. Also, the Relative activity in test [4] is recorded as 0.36. This molecule gave an MD in test [5] of 2. For the same molecule, the CS index in test [6] was determined as 11.5.
`CN1CCC/C1=N/CCc1c[nH]c2ccccc12`: in test [1], the D50 was 3.4 mg/kg. For the same molecule, the “Delta HR50” value in test [2] is listed as 16%; in test [3], -28 beats min-1. Moreover, the Relative activity in test [4] stood at 0.15. The same molecule came in with an MD in test [5] of 2. In addition, in test [6], the CS index is 4.7.
The molecule `c1ccc2c(SCCNC3=NCCC3)c[nH]c2c1` showed a D50 in test [1] of 3.7 mg/kg. The “Delta HR50” value in test [2] is 23%; in test [3], -51 beats min-1. The molecule further had a Relative activity in test [4] of 0.19. This molecule came in with a CS index in test [6] of 6.2.
Consider `CN1CCC/C1=N\CCSc1cn(Cc2ccco2)c2ccccc12`, for which the MD in test [7] worked out at 3.5. In addition, in test [1], the D50 was 2.6 mg/kg. For the same molecule, the entries for the “Delta HR50” value in test [2] and in test [3] were 22.4% and -42 beats min-1, respectively. Besides, the Relative activity in test [4] came to 0.27. In addition, the CS index in test [6] was 8.6.
Consider `CN1CCC/C1=N\CCSc1cn(C2CCCC2)c2ccccc12`, for which, in test [7], the MD came out at 3. In test [1], this molecule showed a D50 of 2.7 mg/kg. Moreover, the “Delta HR50” value in test [2] is listed as 21%; in test [3], -40 beats min-1. In test [4], this molecule displayed a Relative activity of 0.24. In addition, the CS index in test [6] is listed as 7.8.
For the molecule `c1ccc(N2CCC/C2=N\CCSc2c[nH]c3ccccc23)cc1`, the D50 in test [1] came to 0.6 mg/kg. The “Delta HR50” value in test [2] was 19.2%; in test [3] it was -40 beats min-1. In test [4], this molecule gave a Relative activity of 1. The molecule also displayed an MD in test [5] of 2.5. For the same molecule, the CS index in test [6] was 32.
In turn, `CC(CSc1c[nH]c2ccccc12)/N=C1\CCCN1C` (stereo not drawn) came in with an MD in test [7] of 3.5. Moreover, the D50 in test [1] amounted to 2.7 mg/kg. Moreover, the “Delta HR50” value in test [2] was 24%; in test [3], -46 beats min-1. Also, in test [4], the Relative activity is 0.28. Besides, the CS index in test [6] worked out at 8.9.
Turning to `CN1CCCCC/C1=N\CCSc1c[nH]c2ccccc12`, in test [1], the D50 came out at 14.1 mg/kg. Besides, the figures for the “Delta HR50” value in test [2] and in test [3] were 18.5% and -38 beats min-1, respectively. For the same molecule, the Relative activity in test [4] stood at 0.04. In test [6], this molecule yielded a CS index of 1.3.
